Consider eight compounds from ChEMBL document CHEMBL1125498, “N-methylated analogs of Ac[Nle28,31]CCK(26-33): synthesis, activity, and receptor selectivity” (J Med Chem, 1992).

pEC50: −log10 of the molar value. Where a SMILES comes first, the peptide text is derived from it. [ ]: non-standard residue; d: D form. sY = N[C@@H](Cc1ccc(OS(=O)(=O)O)cc1)C(=O)O; Nle = CCCC[C@H](N)C(=O)O

The target of test [1] is T1, Cholecystokinin receptor type A (Cavia porcellus, UniProt Q63931).
T1 sequence (Q63931 whole entry): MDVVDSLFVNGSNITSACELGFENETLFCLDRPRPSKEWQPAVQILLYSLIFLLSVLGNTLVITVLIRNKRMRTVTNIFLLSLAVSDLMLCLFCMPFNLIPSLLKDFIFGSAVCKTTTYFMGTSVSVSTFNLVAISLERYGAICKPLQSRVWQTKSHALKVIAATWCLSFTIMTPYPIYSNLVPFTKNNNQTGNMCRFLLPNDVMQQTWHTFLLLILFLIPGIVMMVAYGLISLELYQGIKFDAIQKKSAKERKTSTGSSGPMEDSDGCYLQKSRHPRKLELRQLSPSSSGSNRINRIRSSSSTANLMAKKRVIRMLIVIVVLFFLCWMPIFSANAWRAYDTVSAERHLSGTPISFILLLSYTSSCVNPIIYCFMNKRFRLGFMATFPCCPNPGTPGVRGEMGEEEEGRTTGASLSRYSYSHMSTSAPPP
As to the kind of experiment: In vitro smooth muscle contraction activity in guinea pig gall bladder cholecystokinin type A receptor. The test is classed as functional, tissue-based. The essentials: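 Isolated guinea pig tissue strips, equilibrated 90 min with periodic tension readjustment and bath changes. Isometric force recorded. Cumulative-free concentration-response curves from increasing peptide concentrations, strips washed three times with 5–15-min intervals between doses. Carbachol test dose (100 nM) measured before, during and after as control. EC50 from curves; points in duplicate, mean ± SEM of at least three experiments.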

For test [2], the target named is Gastrin/cholecystokinin type B receptor (Cavia porcellus). Put plainly: In vitro smooth muscle contraction activity in guinea pig stomach consisting of CCK/gastrin receptor subtype.
The species entered for test [3] is Cavia porcellus. Put plainly: Relative Potency(RP %) (EC50) was calculated by using smooth muscle contraction assay in guinea pig gallbladder with relative to Ac[Nle28,31]CCK(26-33)(EC50). The test is classed as functional, Muscle tissue. Put shortly:
(§1)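 Same isolated guinea pig tissue contraction set-up: 90 min equilibration, isometric force, increasing peptide concentrations with three washes at 5–15-min intervals, 100 nM carbachol control.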

For test [4], the target named is Cholecystokinin receptor (Cavia porcellus). Put plainly: In vitro smooth muscle contraction activity in guinea pig ileum consists of two or three CCK receptor subtypes.
The species named for test [5] is Cavia porcellus. As to the kind of experiment: Relative Potency(RP %) (EC50) was calculated by using smooth muscle contraction assay in guinea pig stomach with relative to Ac[Nle28,31]CCK(26-33)(EC50). It counts as functional, Muscle tissue. Put shortly:
as §1

Test [6] is filed under the species Cavia porcellus. As to the kind of experiment: Relative Potency(RP %) (EC50) was calculated by using smooth muscle contraction assay in guinea pig ileum with relative to Ac[Nle28,31]CCK(26-33)(EC50). It counts as functional. The essentials:
as §1

In the case of `CCCC[C@H](NC(=O)[C@H](Cc1ccc(OS(=O)(=O)O)cc1)NC(=O)[C@H](CC(=O)O)NC(C)=O)C(=O)NCC(=O)N[C@@H](Cc1c[nH]c2ccccc12)C(=O)N[C@@H](CCCC)C(=O)N(C)[C@@H](CC(=O)O)C(=O)N[C@@H](Cc1ccccc1)C(N)=O`, the pEC50 in test [1] is 8.70.

In test [1], `CCCC[C@H](NC(=O)[C@H](Cc1ccc(OS(=O)(=O)O)cc1)NC(=O)[C@H](CC(=O)O)NC(C)=O)C(=O)NCC(=O)N[C@@H](Cc1c[nH]c2ccccc12)C(=O)N[C@@H](CCCC)C(=O)N[C@@H](CC(=O)O)C(=O)N(C)[C@@H](Cc1ccccc1)C(N)=O` gave a pEC50 of 8.52.

Turning to `CCCC[C@H](NC(=O)[C@H](Cc1ccc(OS(=O)(=O)O)cc1)NC(=O)[C@H](CC(=O)O)NC(C)=O)C(=O)NCC(=O)N[C@@H](Cc1c[nH]c2ccccc12)C(=O)N(C)[C@@H](CCCC)C(=O)N[C@@H](CC(=O)O)C(=O)N[C@@H](Cc1ccccc1)C(N)=O`, the negative logarithm of the EC50 (pEC50) in test [2] is 6.85; in test [1] it was 7.70. In addition, the “Relative Potency” value was 6 in the test listed under Cavia porcellus [3], 10 in the test listed under Cavia porcellus [5] and 4 in the test listed under Cavia porcellus [6]. The compound also registered an EC50 in test [4] of 37 nM.

In turn, `CCCC[C@H](NC(=O)[C@H](Cc1ccc(OS(=O)(=O)O)cc1)NC(=O)[C@H](CC(=O)O)NC(C)=O)C(=O)NCC(=O)N(C)[C@@H](Cc1c[nH]c2ccccc12)C(=O)N[C@@H](CCCC)C(=O)N[C@@H](CC(=O)O)C(=O)N[C@@H](Cc1ccccc1)C(N)=O` had a pEC50 in test [1] of 7.28.

For the compound `CCCC[C@H](NC(=O)[C@H](Cc1c[nH]c2ccccc12)NC(=O)CN(C)C(=O)[C@H](CCCC)NC(=O)[C@H](Cc1ccc(OS(=O)(=O)O)cc1)NC(=O)[C@H](CC(=O)O)NC(C)=O)C(=O)N[C@@H](CC(=O)O)C(=O)N[C@@H](Cc1ccccc1)C(N)=O`, the negative logarithm of the EC50 (pEC50) in test [1] was 10.00.

Turning to `CCCC[C@H](NC(=O)[C@H](Cc1ccc(OS(=O)(=O)O)cc1)NC(=O)[C@H](CC(=O)O)NC(C)=O)C(=O)NCC(=O)N[C@@H](Cc1c[nH]c2ccccc12)C(=O)N[C@@H](CCCC)C(=O)N[C@@H](CC(=O)O)C(=O)N[C@@H](Cc1ccccc1)C(N)=O`, the pEC50 in test [1] was 8.92.

For the compound `CCCC[C@H](NC(=O)[C@H](Cc1c[nH]c2ccccc12)NC(=O)CNC(=O)[C@H](CCCC)NC(=O)[C@H](Cc1ccc(OS(=O)(=O)O)cc1)N(C)C(=O)[C@H](CC(=O)O)NC(C)=O)C(=O)N[C@@H](CC(=O)O)C(=O)N[C@@H](Cc1ccccc1)C(N)=O`, the pEC50 in test [1] is 8.85.

With `CCCC[C@H](NC(=O)[C@H](Cc1c[nH]c2ccccc12)NC(=O)[C@@H]1CCCN1C(=O)[C@H](CCCC)NC(=O)[C@H](Cc1ccc(OS(=O)(=O)O)cc1)NC(=O)[C@H](CC(=O)O)NC(C)=O)C(=O)N[C@@H](CC(=O)O)C(=O)N[C@@H](Cc1ccccc1)C(N)=O` (Ac-D[sY][Nle]PW[Nle]DF-NH2), the figures for the pEC50 in test [2] and in test [1] were 7.27 and 7.22, respectively. The “Relative Potency” value is 2 in the test listed under Cavia porcellus [3], 25 in the test filed under Cavia porcellus [5] and 1.3 in the test listed under Cavia porcellus [6]. The compound also registered an EC50 in test [4] of 104 nM.

One may read the pEC50 as the negative decadic logarithm of the EC50, by convention in mol/L. Broadly, the EC50 is the concentration at which the effect is half-maximal. Higher therefore signals a less potent agent.
